In data set [1] the test system is Liver. The data set can be described thus: Unbound intrinsic clearance in mouse liver microsomes. Type of data set: ADME, microsome.
The subject of data set [2] is MX1. The experiment in a line: Antiproliferative activity against human MX1 cells incubated over 72 hrs by Cell Titre Glo luminescence assay. The format is functional, cell-based. Particulars: MX1, 72 h. The procedure, abridged:
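Triple-negative breast cancer line MX-1 grown 3 days with compound. Proliferation read with the CellTiter-Glo kit. EC50 is the mean of two measurements.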

In data set [3] the target is T1, Bromodomain-containing protein 4 (Homo sapiens, UniProt O60885). The data set can be described thus: Binding affinity to His-tagged BRD4 BD1-BD2 (K57 to K550 residues) (unknown origin) after 1 hr by Alexa-647-conjugated probe based TR-FRET assay. (In general: In TR-FRET formats the signal depends on donor and acceptor labels being close together.)
Data set [4] concerns the target T1, Bromodomain-containing protein 4. The data set can be described thus: Inhibition of BRD4 (unknown origin) expressed in human H1299 cells co-expressing HPV16-LCR/E2 after 24 hrs by Bright Glo-luciferase reporter gene assay. The format is cell-based. The procedure, abridged: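 Target-engagement reporter in an H1299-derived line carrying a stably integrated E2 expression cassette and an HPV-LCR-driven luciferase reporter. The read-out is BRD4-dependent E2-mediated transcriptional repression. EC50 is the mean of two measurements.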

Data set [5] can be described thus: Permeability of the compound. As to conditions: not told; read-out: permeability. Type of data set: physicochemical.
The test system of data set [6] is Mus musculus. The data set can be described thus: Unbound AUC in mouse at 10 mg/kg, po. The format is ADME, organism-based. As to conditions: in vivo.
Data set [7] is described as follows: Oral bioavailability in mouse at 10 mg/kg. As to conditions: in vivo. The format is ADME, organism-based.
Data set [8] in a line: Half life in mouse at 3 mg/kg, iv. Type of data set: ADME, organism-based. As to conditions: in vivo.
For data set [9], the target named is T1, Bromodomain-containing protein 4. The data set can be described thus: Binding affinity to Ile,Leu,Val,Met-[13C-methyl]-labelled BRD4 BD2 (352 to 457 residues) (unknown origin) expressed in Escherichia coli BL21 (DE3) by NMR method.

Active and inactive are the calls of the source. No cut-off for these calls is given here. Some results are limits rather than exact numbers.

The molecule `Cc1[nH]c(-c2cc(S(C)(=O)=O)ccc2Oc2ccc(F)cc2F)cc1C(N)=O` gave a CL free in [1] of 100 mL/min/kg. Moreover, the results for the 50% effective concentration (EC50) in data set [2] and in [4] were 3200 nM and 4500 nM, respectively. The Ki (usually a dissociation constant, usually derived from enzyme kinetics or from competition with a known ligand) in [3] came to 2200 nM.

For `Cn1cc(-c2cc(S(C)(=O)=O)ccc2Oc2ccccc2)c2cc[nH]c(=O)c21`, affinity in data set [3] was put at a Ki of 17 nM. Moreover, the response in data set [4] was half-maximal at 91 nM (EC50).

In [3], `Cc1[nH]c(-c2ccccc2Oc2ccc(Cl)cc2)cc1C(N)=O` gave a Ki of 410 nM. Besides, a half-maximal effect in data set [4] (EC50) was put at 280 nM.

`Cc1[nH]c(-c2cc(S(C)(=O)=O)ccc2Oc2ccc(F)cc2F)c2cn[nH]c(=O)c12` gave a CL free in data set [1] of 617 mL/min/kg. For the same molecule, the EC50 (usually the concentration at which the effect is half-maximal) in data set [2] amounted to 390 nM; in [4], 750 nM. In data set [3], this molecule gave a Ki of 77 nM. The Papp in data set [5] was found to be 12 ×10⁻⁶ cm/s.

Turning to `Cc1[nH]c(-c2ccccc2N)cc1C(N)=O`, the EC50 in data set [2] and in data set [4] was more than 10000 nM each time. Further, the Ki in [3] was determined as 22000 nM.

On to `COC(=O)C[C@@H]1N=C(c2ccc(Cl)cc2)c2c(sc(C)c2C)-n2c(C)nnc21`, for which the affinity in data set [3], expressed as Ki, was 17 nM.

Take `Cc1[nH]c(-c2c(N)cccc2Oc2ccccc2)cc1C(N)=O`: the affinity in [3] corresponds to a Ki of 1600 nM. Besides, the EC50 in [4] was 2100 nM.

In data set [3], `Cc1[nH]c(-c2ccccc2Oc2ccccc2)c2c1C(=O)NCC2` registered a Ki of 340 nM. Besides, a half-maximal response in [4] (EC50) required 280 nM.

In data set [3], `Cc1[nH]c(-c2ccccc2)cc1C(N)=O` yielded a Ki of 12000 nM.

Regarding `Cc1[nH]c(-c2cc(NS(C)(=O)=O)ccc2Oc2ccccc2)c2c1C(=O)NCC2`, in [3], the Ki stood at 41 nM. In [4], this molecule had an EC50 of 120 nM.

As to `COC(=O)c1ccc(Oc2ccccc2)c(-c2[nH]c(C)c3c2CCCC3=O)c1`, in data set [3], the affinity corresponds to a Ki of 91 nM. The same molecule came in with an EC50 in data set [4] of 2000 nM.

On to `Cc1[nH]c(-c2ccccc2Oc2ccccc2)cc1C(N)=O`, for which the Ki in data set [3] came to 270 nM. In addition, the EC50 in data set [4] is 450 nM.

Molecule `Cc1[nH]c(-c2cc(S(C)(=O)=O)ccc2Oc2ccc(F)cc2F)c2c1C(=O)CCC2` showed a CL free in data set [1] of 1400 mL/min/kg. The values for the EC50 in data set [2] and in [4] were 570 nM and 1400 nM, respectively. For the same molecule, the Ki in [3] came out at 460 nM.

Consider `CCS(=O)(=O)Nc1ccc(Oc2ccccc2)c(-c2[nH]c(C)c3c(=O)[nH]ncc23)c1`, for which the CL free in data set [1] is 800 mL/min/kg. Moreover, the concentration giving a half-maximal response (EC50) turned out to be 52 nM in [2] and 75 nM in [4]. In [3], this molecule had a Ki of 10 nM. In addition, the Papp in data set [5] amounted to 9.5 ×10⁻⁶ cm/s.

`Cc1[nH]c(-c2cc(NS(C)(=O)=O)ccc2Oc2ccc(F)cc2F)c2cn[nH]c(=O)c12` returned a CL free in data set [1] of more than 250 mL/min/kg. Besides, the figures for the EC50 in data set [2] and in data set [4] were 92 nM and 280 nM, respectively. For the same molecule, the Ki in data set [3] amounted to 16 nM. Besides, the Papp in [5] amounted to 6.1 ×10⁻⁶ cm/s.

`Cc1[nH]c(-c2cc(NS(C)(=O)=O)ccc2Oc2ccc(F)cc2F)cc1C(N)=O` registered a Ki in data set [3] of 370 nM. For the same molecule, in data set [4], the response was half-maximal at 2300 nM (EC50).

For the molecule `Cc1[nH]c(-c2cc(NS(C)(=O)=O)ccc2Oc2ccccc2)c2nc[nH]c(=O)c12`, in data set [3], the Ki is 150 nM. In data set [4], this molecule had an EC50 of 410 nM.

In [3], `Cc1[nH]c(-c2ccccc2Oc2ccccc2)c2cn[nH]c(=O)c12` gave a Ki of 37 nM. For the same molecule, the EC50 in [4] is 220 nM.

Turning to `Cc1[nH]c(-c2cc(N)ccc2Oc2ccccc2)c2c1C(=O)CCC2`, the 50% effective concentration (EC50) amounted to 230 nM in data set [2] and 300 nM in data set [4]. The molecule also had a Ki in [3] of 210 nM.

With `CCS(=O)(=O)Nc1ccc(Oc2ccc(F)cc2F)c(-c2cn(C)c3c(=O)[nH]ccc23)c1`, the Ki in data set [3] was 11 nM.

As to `Cn1cc(-c2cc(CS(C)(=O)=O)ccc2Oc2ccc(F)cc2F)c2cc[nH]c(=O)c21`, the CL free in data set [1] came to 400 mL/min/kg. For the same molecule, the Ki in data set [3] is 11 nM. Also, the Papp in data set [5] is 40 ×10⁻⁶ cm/s. The EC50 in data set [4] is 40 nM.

Molecule `CCS(=O)(=O)Nc1ccc(Oc2ccc(F)cc2)c(-c2cn(C)c3c(=O)[nH]ccc23)c1` returned a fAUC in [6] of 0.06 µM·h. Besides, the bioavailability (commonly the share of a dose that reaches the circulation, judged against a reference dose that is usually intravenous) in data set [7] is 33%. The molecule further registered a Ki in data set [3] of 5.5 nM. The EC50 in [4] worked out at 47 nM. For the same molecule, the half-life (as a rule, the time in which the quantity being followed falls by half) in data set [8] was 5.6 h.

On to `Cc1[nH]c(-c2ccccc2Oc2ccccc2)c2c1C(=O)CCC2`, for which, in data set [3], the Ki came to 440 nM. The EC50 in [4] stood at 280 nM.

`Cn1cc(-c2ccccc2Oc2ccccc2)c2cc[nH]c(=O)c21` yielded a CL free in [1] of 106700 mL/min/kg. The EC50 is 580 nM in [2] and 1100 nM in [4]. In data set [3], this molecule displayed a Ki of 120 nM. The Papp in data set [5] was 13 ×10⁻⁶ cm/s.

As for `Cc1[nH]c(-c2ccccc2Oc2ccccc2)c2cc[nH]c(=O)c12`, the Ki in [3] came out at 450 nM. Also, the EC50 in [4] is 700 nM.

As to `CCNC(=O)c1ccc(Oc2ccccc2)c(-c2[nH]c(C)c3c2CCCC3=O)c1`, the EC50 in data set [2] and in data set [4] was 1400 nM throughout. This molecule returned a Ki in data set [3] of 250 nM.

Regarding `Cc1[nH]c(-c2ccccc2N)c2c1C(=O)CCC2`, in data set [3], the affinity, expressed as Ki, was 9500 nM. This molecule showed an EC50 in data set [4] of 7100 nM.

With `Cc1[nH]c(-c2ccccc2Oc2ccccc2)c2nc[nH]c(=O)c12`, the CL free in [1] is more than 6170 mL/min/kg. Further, the figures for the EC50 in [2] and in data set [4] were 1200 nM and 1600 nM, respectively. Besides, in data set [3], the Ki was 1100 nM. Moreover, the Papp in [5] amounted to 100 ×10⁻⁶ cm/s.

`Cc1[nH]c(-c2ccccc2Nc2ccccc2)cc1C(N)=O` yielded a Ki in [3] of 450 nM. In data set [4], this molecule displayed an EC50 of 2800 nM.

For `CC(=O)c1cc(-c2ccccc2N)[nH]c1C`, the outcome in [9] was Active. In data set [3], this molecule showed a Ki of 21000 nM.

The molecule `Cc1[nH]c(-c2cc(NS(C)(=O)=O)ccc2Oc2ccc(F)cc2F)c2c1C(=O)NCC2` yielded a Ki in data set [3] of 84 nM. Further, the concentration giving a half-maximal response (EC50) in [4] worked out at 420 nM.

Take `Cn1cc(-c2cc(NS(C)(=O)=O)ccc2Oc2ccc(F)cc2F)c2cc[nH]c(=O)c21`: the Ki in data set [3] came to 17 nM. This molecule also registered an EC50 in data set [4] of 46 nM.

Take `Cc1[nH]c(-c2cc(NS(C)(=O)=O)ccc2Oc2ccc(F)cc2F)c2c1C(=O)CCC2`: the Ki in data set [3] turned out to be 97 nM. Also, the EC50 in data set [4] turned out to be 75 nM.

In turn, `Cc1[nH]c(-c2cc(NS(C)(=O)=O)ccc2Oc2ccccc2)c2cn[nH]c(=O)c12` returned a Ki in data set [3] of 30 nM. Further, the EC50 in [4] amounted to 180 nM.

For `CCOC(=O)c1[nH]c(C)c2c1CCCC2=O`, the outcome in data set [9] was Active. Also, affinity in [3] was put at a Ki of 25000 nM.

In the case of `Cc1[nH]c(-c2cc(N)ccc2Oc2ccccc2)cc1C(N)=O`, in data set [3], the Ki came to 420 nM. Also, a half-maximal effect in data set [4] (EC50) was put at 880 nM.

The molecule `Cc1[nH]c(-c2cc(NS(C)(=O)=O)ccc2Oc2ccccc2)cc1C(N)=O` had a Ki in data set [3] of 280 nM. For the same molecule, the concentration for a half-maximal effect (EC50) in data set [4] was 1400 nM.

(Values after ChEMBL document CHEMBL4038268, “Methylpyrrole inhibitors of BET bromodomains” (Bioorg Med Chem Lett, 2017).)
